From PubChem
HCT116 bCat-KO = beta-catenin-lacking colon tumor cell growth suppression; HCT116 beta-catenin knockout viability, CellTiter-Glo, 60 h; hits give low values; viability, % at 10 µM; 1.5% of 140,000 active; AID 818;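 active means viability at or under a set limit, the compound median less 4 SD, cut at about 6% in these data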;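 further: 0% = Hyamine 1622 control at 20 µM and 100% = untreated cell control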
H69AR growth 86K = growth inhibitors of human H69AR lung tumor cells | 6% of 85,000 active | viability, % at 10 µM | H69AR lung tumor viability, ATP luminescence, 72 h; hits give low values | AID 598;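 active means viability at or below 40%; inactive means viability above 40%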;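 further: multidrug resistant small cell line overexpressing MRP-1 efflux transporter; 100% = mean luminescence of untreated control wells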
Lung fibro prol = blocks proliferation of human lung fibroblasts. LL 47 human lung fibroblast viability, ATP luminescence; hits give low values. viability, % at 10 µM. 1.1% of 85,000 active;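 active means viability at or below 50% in the single dose screen; inactive means viability above 50%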;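 further: compound exposure lasted 72 h before the ATP readout; 100% = median luminescence of untreated cell-only wells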
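Signal: luminescent ATP detection, CellTiter-Glo; assay system: LL 47 human lung fibroblasts; input: 1,150 cells/well; incubation: overnight cell rest, 72 h compound treatment at 37 °C; measure: % viability versus median cells-only luminescence; medium: IMEM growth medium with 15% fetal bovine serum; dosing: compound addition at 0.1% DMSO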
HUVEC prolif 384 = human endothelial cell proliferation inhibition | HUVEC proliferation, CellTiter-Glo luminescence, 72 h; hits give low values | 1.1% of 86,000 active | viability, % at 10 µM (by protocol);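 active means viability at or below 30%; inactive means viability above 30%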;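 further: 100% = median luminescence of DMSO-only cell control wells on each plate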
HCT116 PTEN-null = PTEN-deleted cell growth suppression; HCT116 PTEN-null viability, CellTiter-Glo, 60 h; hits give low values; viability, % at 10 µM; 1.2% of 140,000 active; AID 827;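 active means viability at or below a set limit, 4 SD under the median of all tested compounds, cut at about 3.7% in these data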;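 further: PTEN knockout HCT116 line with beta catenin targeted HCT116 as companion control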
Cav32 inh = inhibitors of human Cav3.2 T-type calcium channel | O95180 | Cav3.2-expressing cells, Fluo-4 calcium fluorescence FDSS; hits give low values | B-score at 10 µM | 4% of 100,000 active;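 active means single-dose well whose peak fluorescence ratio is a statistical outlier from its plate by either plate-standardised score or position-corrected B-score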
* hit, by the source's call; nt = no result shown. A selection: hits, their analogues and other compounds. The true share with any hit is near 7.1%.

SMILES | HCT116 bCat-KO | H69AR growth 86K | Lung fibro prol | HUVEC prolif 384 | HCT116 PTEN-null | Cav32 inh
O=C(CNC(=O)c1cccc(F)c1)N/N=C/c1cccc([N+](=O)[O-])c1 | 95.7 | nt | nt | nt | 95.0 | nt
O=C1C(=C2CCCCC2)SC(=S)N1Cc1ccco1 | 64.2 | 10.8* | 94.0 | 81.5 | 61.7 | -2.38
O=C(Cn1nc(Cl)nc1Cl)c1ccc2c(c1)OCCO2 | 79.7 | 38.4* | 95.8 | 82.7 | 95.1 | 1.63
COc1ccc2c(c1OC)C(=O)N1c3ccccc3C(=O)N(c3ccccc3)C21 (stereo not drawn) | 52.2 | 1.0* | 93.4 | 67.8 | 59.5 | -1.73
COc1ccc(OC)c(Nc2nc(-c3sc(NC(=O)CC(C)C)nc3C)cs2)c1 | 61.7 | nt | nt | nt | 48.6 | -0.537
CCn1cc(C(=O)Nc2sc(C)c(C)c2C(=O)OC)cn1 | 89.3 | nt | nt | nt | 95.7 | nt
CC1CCc2nc(NC(=O)CN3CCN(c4ccc(F)cc4)CC3)sc2C1 (stereo not drawn) | 49.0 | 88.5 | 98.7 | 101.9 | 61.1 | -5.04*
Fc1ccc(Br)cc1C1C=C(c2ccc(Br)s2)Nc2ncnn21 (stereo not drawn) | 90.5 | 29.0* | 56.2 | 52.0 | 88.4 | -2.85*
Cc1noc(C)c1CSc1nc2ccccc2n1CCc1ccccc1 | 79.3 | 82.4 | 95.0 | 86.6 | 65.8 | -4.14*
Cc1ccc(C(CC(=O)c2ccco2)SCCO)cc1 (stereo not drawn) | 5.5* | nt | nt | nt | 4.8 | 1.39
CC(C)(C)S(=O)(=O)c1cnc2c(-c3ccc(Cl)cc3)cnn2c1N | 2.6* | nt | nt | nt | 1.7* | 1.05
Cc1nc2c(ccc3nc(NC(=O)Cc4ccccc4)sc32)s1 | 60.1 | nt | nt | nt | 53.6 | nt
Cc1[nH]c2ccccc2c1C(O)CN1CCN(c2cccc(C(F)(F)F)c2)CC1 (stereo not drawn) | 29.1 | 1.3* | 42.7* | 2.4* | 22.4 | -1.22
CCN(CC)c1ccc(C2C(C(=O)OC(C)C)C(=O)CC(C)(O)C2C(=O)OC(C)C)cc1 (stereo not drawn) | 62.8 | nt | nt | nt | 65.8 | -5.67*
Cc1cccc(-n2nnc(C(=O)NC3CCCc4ccccc43)c2N)c1 (stereo not drawn) | 64.2 | 19.2* | 93.5 | 67.1 | 57.0 | -6.65*
NC(=O)CC(NC(=O)Cc1cccc2ccccc12)c1ccc(N2CCc3ccccc3C2)c([N+](=O)[O-])c1 (stereo not drawn) | nt | nt | nt | nt | nt | -0.722
O=C(Cc1cccs1)N/N=C/C(Br)=C/c1ccccc1 | 75.9 | nt | nt | nt | 61.5 | 0.731
COc1ccc(Nc2nnc(SCC(=O)c3cc(C)n(CC4CCCO4)c3C)s2)cc1 (stereo not drawn) | 84.2 | nt | nt | nt | 73.0 | -4.29
O=C(CCc1ccccc1)Nc1ccc(Cl)cn1 | 22.2 | 29.8* | 56.9 | 52.8 | 22.5 | -1.01
CC(C)(C)c1ccc(Cn2nnc3c(=O)[nH]c(C4CCN(C(=O)Cc5cccs5)CC4)nc32)cc1 | 16.2 | 50.7 | 88.9 | 41.2 | 16.8 | -2.02
COC(=O)C1=C[C@@H](C(=O)OC)[C@@H]2C3=C(C(=O)C2(C)C)[C@H](c2ccccc2)[C@@H]2C(=O)N(C)C(=O)[C@@H]2[C@@H]3C1 | nt | nt | nt | nt | nt | 1.21
CCOC(=O)c1ccc(NC(=O)CCc2nc(-c3ccccc3Cl)no2)cc1 | 29.0 | 29.3* | 95.4 | 45.0 | 35.6 | -3.78*
CC(C)(C)C1CCC2(CC1)C(C#N)=C(SCC(=O)NC1CCCCC1)NC(=O)C2C#N (stereo not drawn) | 71.7 | 9.6* | 82.0 | 44.1 | 61.2 | -4.23*
Cc1ccc2cccc(Oc3nnnn3-c3ccccc3)c2n1 | 91.3 | 73.9 | 94.1 | 102.4 | 83.9 | -2.68
CCOC(=O)C1CCCN(C(=O)c2cc(Nc3ccc(OC)cc3)nc3ccccc23)C1 (stereo not drawn) | 75.5 | 76.6 | 100.6 | 90.9 | 75.1 | -5.49*
SMILES | HCT116 bCat-KO | H69AR growth 86K | Lung fibro prol | HUVEC prolif 384 | HCT116 PTEN-null | Cav32 inh
CCCc1nnc(NC(=O)CCC(=O)N2CCN(C3c4ccccc4-c4ccccc43)CC2)s1 | 84.5 | nt | nt | nt | 89.3 | nt
CC(=O)n1cc(C(C[N+](=O)[O-])SCCN)c2ccccc21 (stereo not drawn) | 77.0 | 1.6* | 24.4* | 21.6* | 87.8 | -3.78*
CC(/C=N/NC(=O)Cn1cnc2c1c(=O)n(C)c(=O)n2C)=C\c1ccccc1 | 77.2 | nt | nt | nt | 91.3 | nt
COC(=O)c1c(NC(=O)Cn2cnc([N+](=O)[O-])n2)sc2c1CCC(C)C2 (stereo not drawn) | 57.6 | nt | nt | nt | 52.1 | nt
Cc1ccccc1N1C(=O)c2ccccc2N2C(=O)c3ccccc3C12 (stereo not drawn) | 76.1 | 57.7 | 80.2 | 84.6 | 75.3 | -4.31*
O=C(CCCOc1ccc(Cl)cc1Cl)NN1CCOCC1 | 96.9 | nt | nt | nt | 106.0 | nt
COc1ccc(-c2nnc(SC(C)C(=O)Nc3cccc(Cl)c3)o2)cc1 (stereo not drawn) | 64.2 | 89.9 | 99.5 | 107.7 | 64.6 | -2.57
CCOC(=O)c1ccc(NC(=O)NC2CC3CCC(C2)N3Cc2nnnn2Cc2ccco2)cc1 (stereo not drawn) | 83.8 | 85.9 | 102.1 | 96.6 | 90.7 | -6.07*
CCOc1ccccc1Nc1nc(-c2sc(NC(=O)c3cccc(Cl)c3)nc2C)cs1 | 5.1* | nt | nt | nt | 6.5 | 0.992
Cc1ccc(C(C)C)c(OCc2nnc(SCC(=O)Nc3ncc(C)s3)n2C)c1 | 90.7 | 9.8* | 77.8 | 91.2 | 86.0 | -0.0326
Cc1sc(NC(=O)c2ccc(Br)s2)c(C(N)=O)c1C | 84.2 | 50.4 | 83.7 | 93.6 | 85.3 | -0.0914
O=C(Nc1ccccc1F)c1ccc(CSc2ccccc2)o1 | 94.5 | nt | nt | nt | 95.5 | nt
c1ccc(-n2nnnc2SCc2ccccn2)cc1 | 96.9 | 77.8 | 102.6 | 96.8 | 101.4 | 0.585
CNc1c([N+](=O)[O-])cnn1-c1ccc(C)cc1 | 99.1 | nt | nt | nt | 104.5 | -0.000495
CCn1c(N)c(C(=O)NC)sc1=S | 54.6 | 20.1* | 97.0 | 95.5 | 60.7 | 0.153
COc1cc(CNCCc2ccc(S(N)(=O)=O)cc2)ccc1OCc1ccc(Cl)cc1 | 0.6* | nt | nt | nt | 0.6* | -0.203
c1ccc(-n2nnnc2Oc2cccc3cccnc23)cc1 | 49.0 | 36.1* | 89.6 | 78.6 | 24.9 | -0.804
Cc1onc(-c2ccccc2Cl)c1C(=O)N1CCN(c2cccc(Cl)c2)CC1 | 21.8 | 28.3* | 53.9 | 52.0 | 14.7 | 0.934
COCCCNC(=O)COc1ccc(S(=O)(=O)NCc2ccccc2)cc1Cl | 88.2 | nt | nt | nt | 81.5 | nt
Fc1ccccc1-c1csc(=Nc2cccnc2)n1CCCn1ccnc1 | 71.9 | nt | nt | nt | 69.8 | nt
O=C(OCn1ncc(Br)c(Br)c1=O)c1ccccc1Cl | 1.5* | 1.2* | 2.7* | 2.6* | 2.0* | 0.21
CCCCn1c(=O)[nH]c(=O)c2c1nc(-c1ccc(-c3ccccc3Br)o1)n2CCOC | 34.0 | 47.2 | 39.3* | 43.6 | 41.1 | 0.491
Cc1ccc(C(=O)NNC(=O)c2cc(OCC(F)(F)F)ccc2OCC(F)(F)F)cc1 | 92.0 | nt | nt | nt | 86.6 | -1.24
Cc1cc(C)cc(NC(=O)c2ccc(S(=O)(=O)C(F)F)cc2)c1 | 96.3 | nt | nt | nt | 89.7 | nt
Cc1ccccc1-n1cnc2cc(NCc3cccs3)ccc21 | 45.8 | 20.1* | 68.9 | 77.3 | 49.9 | -3.5
CCOc1cc(-c2noc(-c3ccncc3)n2)cc(Br)c1OC | 89.0 | 20.3* | 109.2 | 64.8 | 84.6 | -0.863
COc1cc(/C=N/NC(=O)CCC(=O)NCc2ccccc2)cc(OC)c1OC | 0.4* | nt | nt | nt | 0.3* | nt
